# High-throughput results deposited in PubChem by several laboratories.
# The sample as a whole holds a higher share of hits than the screen did.
# CHOP inhibitor: inhibitors of CHOP promoter induction, primary screen, cell-based, unfolded protein response, luciferase reporter; inhibition, % at 10 µM; CHO-K1 CHOP-promoter luciferase, tunicamycin-induced, 15-18 h; actives 3.8% (n = 220,000); AID 2732, 2010;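 active = compounds that reduced the stress-induced luciferase reporter signal by more than about 70% of percent inhibition, limit read from the data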;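 note: 0% = tunicamycin plus vehicle and 100% = wells without tunicamycin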
# TLR4 MyD88 comp: inhibitors of TLR4-MyD88 association in cells, primary screen, cell-based, HeLa CL3-4, BLA complementation, FRET ratio | actives 0.18% (n = 200,000) | HeLa CL3-4 TLR4/MyD88 BLA complementation | Toll-like receptor 4 (Homo sapiens) + Myeloid differentiation primary response protein … | inhibition, % at 8.4 µM | AID 861, 2007; in the data active = inhibition above about 25%;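 note: 0% = vehicle and 100% = reference inhibitor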
# Target sequence (O00206 whole entry, looked up): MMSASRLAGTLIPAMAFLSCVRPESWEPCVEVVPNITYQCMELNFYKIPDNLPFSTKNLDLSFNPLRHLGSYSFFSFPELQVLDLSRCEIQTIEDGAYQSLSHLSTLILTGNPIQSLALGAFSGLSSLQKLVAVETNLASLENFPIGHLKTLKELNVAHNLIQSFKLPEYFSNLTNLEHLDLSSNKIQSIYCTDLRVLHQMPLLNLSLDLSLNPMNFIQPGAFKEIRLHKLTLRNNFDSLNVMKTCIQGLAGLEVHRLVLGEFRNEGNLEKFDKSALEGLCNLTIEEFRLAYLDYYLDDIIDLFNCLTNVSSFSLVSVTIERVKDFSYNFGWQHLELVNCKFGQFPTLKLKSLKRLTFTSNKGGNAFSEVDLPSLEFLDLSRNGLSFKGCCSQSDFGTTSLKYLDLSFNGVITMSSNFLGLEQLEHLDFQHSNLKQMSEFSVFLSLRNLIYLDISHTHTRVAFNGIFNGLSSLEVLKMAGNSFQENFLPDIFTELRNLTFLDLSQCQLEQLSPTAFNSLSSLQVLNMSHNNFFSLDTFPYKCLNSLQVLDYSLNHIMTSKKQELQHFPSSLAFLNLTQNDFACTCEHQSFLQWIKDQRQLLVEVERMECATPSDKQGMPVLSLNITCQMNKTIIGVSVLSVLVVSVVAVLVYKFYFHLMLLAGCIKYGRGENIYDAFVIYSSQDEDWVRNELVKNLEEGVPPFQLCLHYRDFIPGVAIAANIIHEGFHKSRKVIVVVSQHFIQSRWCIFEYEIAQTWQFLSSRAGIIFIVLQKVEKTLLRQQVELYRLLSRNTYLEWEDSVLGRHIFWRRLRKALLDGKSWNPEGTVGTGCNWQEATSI
# Target sequence (Q99836 whole entry, looked up): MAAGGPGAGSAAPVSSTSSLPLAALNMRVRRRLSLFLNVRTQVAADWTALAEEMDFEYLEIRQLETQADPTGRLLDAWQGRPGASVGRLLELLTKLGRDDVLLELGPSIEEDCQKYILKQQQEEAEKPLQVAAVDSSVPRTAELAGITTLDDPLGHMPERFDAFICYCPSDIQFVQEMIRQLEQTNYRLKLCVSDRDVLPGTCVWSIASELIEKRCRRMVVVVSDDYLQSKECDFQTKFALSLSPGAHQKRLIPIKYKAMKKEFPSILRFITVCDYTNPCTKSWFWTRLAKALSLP
# NOD2 RIPK2 PPI: NOD2-RIPK2 binding disruptors in cells, primary screen, fluorescence, CHO cells, BLA complementation | Receptor-interacting serine/threonine-protein kinase 2 (Homo sapiens), O43353 | CCF4 ratio | inhibition, % at 4.98 µM | actives 0.38% (n = 360,000) | AID 624267, 2012; in the data active = inhibition above about 21%;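 note: 0% = vehicle only and 100% = reference blocker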
# TLR9-MyD88 inh: inhibitors of TLR9-MyD88 association in cells, primary screen, cell-based, CHO, BLA complementation, fluorescence. inhibition, % at 4.98 µM. actives 0.21% (n = 340,000). CCF4 FRET ratio. Toll-like receptor 9 (Homo sapiens) + Myeloid differentiation primary response protein …;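 active = inhibition above the mean over all tested compounds plus 3 SD, cut at about 21% in these data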;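 note: 0% = DMSO only wells and 100% = clavulanate BLA inhibitor control wells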
# UPR CHOP act: activators of apoptotic CHOP UPR arm, primary screen, cell-based, CHO-CHOP luciferase reporter, luminescence, uHTS. actives 0.34% (n = 330,000). UPR activation; percent of tunicamycin response over DMSO baseline. AID 449763, 2010. activation, % at 10 µM;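 active = at 10 µM dose, activation of 40% or more, normalized to positive control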;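 note: 100% = tunicamycin at 10 µg/mL and 0% = DMSO alone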
#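 Evaluation: % reporter activation, DMSO baseline versus tunicamycin full activation; System: CHO-CHOP luciferase reporter cell line; Input: 500 cells/well; Incubation: 6 h compound treatment, 37 °C; Measured by: Steady-Glo luciferase luminescence; Dosing: one dose, 10 µM in 0.5% DMSO; Buffer or medium: F12 medium, 10% FBS; Benchmarks: positive tunicamycin 10 µg/mL, negative DMSO alone.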
# XBP1 UPR activ: activators of adaptive XBP1 UPR arm, primary screen, cell-based, CHO-XBP1 luciferase reporter, luminescence, uHTS. IRE1-XBP1 UPR activation; percent of tunicamycin response, DMSO as zero. activation, % at 20 µM. actives 0.33% (n = 330,000);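 active = versus positive control, 20 µM dose yields 30% or more activation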;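 note: 100% = tunicamycin at 10 µg/mL and 0% = DMSO only wells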
#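 Signal: luciferase luminescence; Assay system: CHO-XBP1 luciferase reporter cells; Amount: one thousand reporter cells per well; Dosing: 20 µM single concentration, DMSO 1%; Benchmarks: high control tunicamycin 10 µg/mL final, low control DMSO vehicle only; Schedule: 6 h compound exposure at 37 °C, 5% CO2; Evaluation: percent activation relative to tunicamycin reference.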
# Numbers without * were called inactive; x = no result given.
SMILES,CHOP inhibitor,TLR4 MyD88 comp,NOD2 RIPK2 PPI,TLR9-MyD88 inh,UPR CHOP act,XBP1 UPR activ
CCNc1nc(NC(C)C)nc(N(C#N)CCOc2ccc(Cl)cc2Cl)n1,76*,-10,2,-2,-2,-2
COc1ccc2c(c1)CCc1c(C(=O)NCCc3ccc(OC)c(OC)c3)noc1-2,3,16,-18,-4,0,-2
O=C(COC(=O)c1ccccc1OC(F)F)Nc1ccc2[nH]c(=O)[nH]c2c1,x,x,-4,-10,1,3
COc1ccc(/C=N/NC(=O)C2c3ccccc3-c3ccccc32)cc1,80*,-14,-18,3,-2,-2
O=C(Nc1cc(C(F)(F)F)ccc1F)C1CCCCC1,40,15,-4,1,-2,2
CS/C(=N\S(=O)(=O)c1ccc(Cl)cc1)c1ccccc1,77*,6,-5,3,-1,0
O=c1c[n+]([O-])c2ccccc2n1OCc1c(F)cccc1F,88*,-2,-6,4,1,-3
CC(C)c1ccccc1NC(=O)CNC(C)c1ccc(F)cc1 (stereo not drawn),6,-9,-1,x,0,-4
Cc1nc(Nc2ccc(Cl)c(Cl)c2)sc1C(=O)Nc1ccccc1,96*,-5,-11,-4,5,4
Cc1ccc(/C=C2/NC(=O)N(Cc3ccccc3)C2=O)s1,44,-1,7,17,-1,-1
C/C(=N\NC(=O)CNc1cccc(Cl)c1C)c1cccs1,92*,-5,2,6,1,-1
CSCCC(=O)N1CCC(CCC(=O)NC2CC2)CC1,x,x,-10,4,-1,-6
O=C(CCC(=O)NNc1nc2ccccc2c2nc(-c3ccccc3)nn12)NCCCN1CCOCC1,28,12,8,-5,-3,1
CC(=O)CC1(OC(C)=O)C(=O)N(C)c2ccccc21 (stereo not drawn),-19,13,0,-6,-1,-3
Cc1ccc(-n2c(C)cc(C3=NNC(=NC4CC4)SC3)c2C)cc1C,65,6,-3,0,1,4
Cc1ccccc1/C=C1\OC(=O)c2ccccc21,87*,-8,-14,5,5,3
COc1cc(Cl)c(C)cc1NC(=O)CSc1ccc(C)cc1,74*,17,-2,0,-2,0
Cc1nn(C(C)C(=O)O)c2ccccc12 (stereo not drawn),-15,8,-3,-3,-3,0
CCOCC(=O)Nc1nc2ccc(C)cc2s1,-64,-9,-1,-5,-1,-3
O=C(CSc1nnc2ccccn12)Nc1cccc(-c2nc3ccccc3s2)c1,93*,0,1,5,2,2
Cn1nc(C(C)(C)C)cc1C(=O)N1CCCCC1c1cc(C(=O)Nc2ccc(F)c(Cl)c2)no1 (stereo not drawn),x,x,-5,x,x,x
S=C(NCCCc1ccccc1)Nc1ccc(Cl)cc1,77*,-9,3,4,1,2
C=CCn1c(-c2csc(-c3ccc(Cl)cc3)n2)n[nH]c1=S,72*,8,-2,1,-1,3
CC(NNC(=S)N1CCCCCC1)c1ccc2ccccc2n1 (stereo not drawn),x,x,-8,x,x,x
O=Cc1cn(-c2ccccc2)nc1-c1cc2ccccc2oc1=O,88*,-3,-10,-2,-1,1
SMILES,CHOP inhibitor,TLR4 MyD88 comp,NOD2 RIPK2 PPI,TLR9-MyD88 inh,UPR CHOP act,XBP1 UPR activ
CCN(CC(=O)Nc1cccc(S(=O)(=O)N2CCOCC2)c1)Cc1ccccc1,x,x,2,-6,2,2
CCn1c2c(c3cc(Cl)ccc31)CCCC2=O,76*,-10,-4,-3,-2,3
Cc1ccc(C)c(/C=C/C(=O)c2ccccc(=O)c2O)c1,93*,3,4,-3,x,x
CC1CC(C)CN(CC(C)(C)NS(=O)(=O)c2ccc(Cl)cc2)C1 (stereo not drawn),94*,8,-2,2,2,0
CCOC(=O)c1cc2c(ccn2C)n1CC(=O)N1CCC(Cc2ccccc2)CC1,71*,-7,-8,9,-2,1
COc1ccc2cc(C)c(SCC(=O)Nc3cc(C)on3)nc2c1,84*,3,-7,-8,13,23
COc1cccc(/C=N/Nc2nc(Nc3ccc([N+](=O)[O-])cc3)nc(N3CCCC3)n2)c1O,89*,-8,-14,x,7,8
CCC(Oc1cc(Cl)ccc1Cl)C(=O)NN1C(=O)C2C3CCC(C3=C(C)C)C2C1=O (stereo not drawn),87*,8,16,-10,-1,-1
Cc1cccc2cc(CN(Cc3ccc(F)cc3)C(=O)N(C)C)c3nnnn3c12,90*,-12,3,3,-1,-3
CCc1nc2sc3ccccc3c(=O)c2c(=O)n1CCOC,-14,17,2,-1,-1,1
Cc1ccc(NC(=O)Nc2cnccn2)cc1Cl,9,9,-8,0,0,3
CN(C)C(=C(C#N)C#N)N1CCN(c2ccc(Cl)cc2)CC1,6,-9,-3,-5,1,-3
Oc1ccc(/C=N\Nc2cc(N3CCOCC3)nc(N3CCOCC3)n2)c(O)c1,-34,-2,2,-15,4,2
Cc1cc(C)cc(NC(=O)c2nnn(Cc3cc(C)ccc3C)c2N)c1,93*,-4,2,-13,1,0
CCN=C1S/C(=C\c2cn(C(C)=O)nc2-c2ccccc2)C(=O)N1CC,71*,-9,-3,-3,3,10
O=c1c2cc(Cl)ccc2nc(-c2ccc(Cl)c(Cl)c2)n1O,102*,x,-12,-6,2,10
CSc1nsc(N/N=C/c2ccccc2)c1C#N,59,0,-5,-3,2,-3
OCCN(CCO)Cc1csc2ccccc12,6,14,1,-8,0,2
CCOc1ccccc1-n1nnnc1SC(C)C(=O)OC (stereo not drawn),-5,2,-8,-4,1,-2
Cc1cc(Nc2ccccc2C(=O)O)n(-c2ccc([N+](=O)[O-])cc2)n1,12,x,-1,-7,-1,2
